Published values pooled from the literature.
Protocols differ between the studies behind these lines.
Target: Dual specificity protein kinase CLK1 (CLK1, Homo sapiens, UniProt P49759)

SMILES	observed	mode	method	tested at	endpoint	result
O=C1Nc2ccc(Cl)cc2C1=Cc1cc(Cl)c(O)c(Cl)c1	cell-free assay			0.5 µM	remaining signal	85%
CNCc1ccccc1-c1csc([C@H](C)Nc2nc(C)nc3cc(OC)c(OC)cc23)c1	cell-free assay		competition with immobilised ligand	1 µM	remaining binding	95%
C#Cc1cccc(Nc2ncnc3cc(OCCOC)c(OCCOC)cc23)c1	cell-free assay			0.5 µM	remaining signal	107%
Cc1sc(C(=O)NC2COC2)cc1-n1cc(NC(=O)Nc2c(F)cccc2Cl)cn1	enzyme activity	inhibitor		10 µM	remaining activity	98.4%
CCc1ccccc1C(=O)Nc1n[nH]c2c(C)c(F)c(C3C(C#N)=C(C)N(C)C(C)=C3C#N)cc12	cell-free assay		competition with immobilised ligand	1 µM	remaining binding	84%
CCCS(=O)(=O)Nc1ccc(F)c(C(=O)c2c[nH]c3ncc(-c4ccc(Cl)cc4)cc23)c1F	enzyme activity	inhibitor		1 µM	inhibition	< 10%
COc1cc(Cl)c(C(=O)N[C@@H](CN[C@H]2CC[C@@H](N)CC2)Cc2ccc(C#N)cc2)cc1-c1ccc(CN[C@H](C)c2ccc(C)cc2)o1	enzyme activity	inhibitor		1 µM	remaining activity	91%
CCN(CC)CCNC(=O)c1c(C)[nH]c(/C=C2\C(=O)Nc3ccc(F)cc32)c1C	cell-free assay			0.5 µM	remaining signal	23.3%
O=C(NCc1ncc(C(F)(F)F)cc1Cl)c1ccc2c(c1)C1(CCS(=O)(=O)CC1)[C@H](C1CC1)N2S(=O)(=O)c1ccc(F)cc1	cell-free assay		competition with immobilised ligand	1 µM	remaining binding	100%
Cc1ccc(C(=O)Nc2ccc(CN3CCN(C)CC3)c(C(F)(F)F)c2)cc1C#Cc1cnc2cccnn12	enzyme activity	inhibitor		23.5 nM	remaining activity	38%
CC(=O)N1CCC(c2ccc(C(=O)NC(=N)N)cc2C(F)(F)F)CC1	cell-free assay		competition with immobilised ligand	1 µM	remaining binding	100%
COc1cc2ncnc(Nc3ccc(Oc4ccccc4)c(C)c3C)c2cc1OC	enzyme activity	inhibitor		1 µM	inhibition	3%
Cc1ccc(NC(=O)c2ccc(C)c(C(F)(F)F)c2)cc1C#Cc1nn(C2CCC(O)CC2)c2ncnc(N)c12 (stereo not shown)	cell-free assay			10 µM	remaining signal	64%
Cn1cnc(Br)c1C1=CN(c2ncnc3[nH]cnc23)CCS1	enzyme activity	inhibitor	radiometric	2 µM	inhibition	96.1%
C[S+]([O-])c1ccc(-c2nc(-c3ccncc3)c(-c3ccc(F)cc3)[nH]2)cc1 (stereo not shown)	cell-free assay			0.5 µM	remaining signal	101%
Cc1cc(-n2nc(Cc3cc(F)cc(C(F)(F)F)c3)nc2C)ccc1C(N)=O	cell-free assay		competition with immobilised ligand	1 µM	remaining binding	86%
COc1cc2nccc(Oc3ccc(NC(=O)Nc4ccc(F)cc4F)c(F)c3)c2cc1OC	thermal stability		DSF	10 µM	ΔTm	5 to 10 °C
Nc1ncnc2occ(-c3ccc(NC(=O)Nc4cc(C(F)(F)F)ccc4F)cc3)c12	cell-free assay	inhibitor		20 µM	remaining signal	0.65%
O=C(NC[C@@H]1[C@H]2CN(C(=O)OCc3cc(C(F)(F)F)cc(C(F)(F)F)c3)C[C@@H]12)c1ccc2[nH]nnc2c1	cell-free assay		competition with immobilised ligand	1 µM	remaining binding	87%
COc1cc(-c2cc(-c3ccc(N4CCNCC4)cc3)cnc2C)cc(OC)c1OC	enzyme activity	inhibitor		1 µM	inhibition	1%
CC(C)(C)c1nc2c(s1)c1nc(N)ncc1c1ccc(NS(=O)(=O)c3c(F)cccc3F)c(F)c12	enzyme activity	inhibitor	radiometric	1 µM	remaining activity	91%
CC(C)(O)[C@H]1CC[C@H](Nc2ccc3ncc(-c4cccc(C(F)(F)F)c4)n3n2)CC1	enzyme activity	inhibitor		1 µM	remaining activity	8.45%
